Measurements taken from ChEMBL document CHEMBL3872268, “3-Amino-thieno[2,3-b]pyridines as microtubule-destabilising agents: Molecular modelling and biological evaluation in the sea urchin embryo and human cancer cells” (Bioorg Med Chem, 2017).
Calls of active or inactive are those of the source.

What was measured:
[1] = system: Paracentrotus lividus; assay: Induction of microtubule destabilization activity in sea urchin free-swimming blastulae assessed as embryo spinning measured after 0.25 to 20 hrs; details: Blastula
Summary of the method: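 Free-swimming blastulae just after hatching (8–10 h post-fertilisation) were cultured in filtered seawater at room temperature. They were treated with 2-fold decreasing concentrations (DMSO stock diluted 10-fold in EtOH; final DMSO ≤0.05%, EtOH ≤1%). Spinning and lack of forward movement were observed by light microscopy after 15 min to 20 h. The value is the effective threshold concentration, from duplicate measurements.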

[2] = system: Paracentrotus lividus; assay: Induction of microtubule destabilization in sea urchin embryo assessed as cleavage alteration exposed 8 to 20 mins after fertilization and 45 to 55 mins before first mitotic cycle completion measured 2.5 to 5.5 hrs after fertilization
Summary of the method: (§1)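 Gametes were obtained by intracoelomic injection of 0.5 M KCl, and eggs were fertilised in filtered seawater. Embryos were cultured at room temperature with paddle agitation (60 rpm), as a monolayer at up to 2000 embryos/mL. Eggs were exposed 8–20 min post-fertilisation to 2-fold decreasing concentrations (10 mM DMSO stock diluted 10-fold in EtOH). Cleavage was scored microscopically at 2.5–5.5 h. The read-out was the threshold concentration, in duplicate.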

[3] = system: Paracentrotus lividus; assay: Induction of microtubule destabilization in sea urchin embryo assessed as cleavage arrest exposed for 8 to 20 mins after fertilization and 45 to 55 mins before first mitotic cycle completion measured 2.5 to 5.5 hrs after fertilization; summary of the method: as §1
[4] = Growth inhibition of human NCI60 cells incubated for 48 hrs by sulforhodamine B assay; type: functional; details: NCI60, 48 h
Summary of the method: (§2)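 NCI Developmental Therapeutics Program panel of sixty human tumour cell lines. Compounds were screened first at a single 10 μM dose (percent growth inhibition), and dose-response curves were run for active ligands. GI50 is the concentration giving 50% growth inhibition, reported as the mean across the 60 lines.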

[5] = system: Paracentrotus lividus; assay: Induction of microtubule destabilization in sea urchin embryo assessed as formation of tuberculate eggs for 8 to 20 mins after fertilization and 45 to 55 mins before first mitotic cycle completion measured 2.5 to 5.5 hrs after fertilization
Summary of the method: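 Sea urchin gametes were obtained by intracoelomic 0.5 M KCl injection, and embryos were cultured in filtered seawater at room temperature at up to 2000 embryos/mL. Fertilised eggs were exposed to 2-fold decreasing concentrations from 10 mM DMSO stocks diluted 10-fold in 96% EtOH. Final DMSO was kept ≤0.05% and EtOH ≤1%. Microscopic scoring gave the EC, the threshold causing 100% cleavage alteration, in duplicate.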

[6] = system: Paracentrotus lividus; assay: Induction of microtubule destabilization in sea urchin embryo assessed as developmental retardation at later stages of development
[7] = system: Paracentrotus lividus; assay: Induction of microtubule destabilization in sea urchin embryo assessed as alteration at later stages of development
[8] = Growth inhibition of human NCI60 cells at 10 uM incubated for 48 hrs by sulforhodamine B assay relative to control; type: functional; details: NCI60, 48 h, read-out: GI; summary of the method: as §2
[9] = Toxicity in sea urchin embryo assessed as induction of embryo disintegration at early pluteus stage; details: paracentrotus lividus
[10] = Toxicity in sea urchin embryo assessed as induction of embryo death at early pluteus stage; details: paracentrotus lividus

Work on Cc1cccc(NC(=O)c2sc3nc4c(cc3c2N)CCC4)c1C yielded an EC [1] of 5 µM, an EC [2] of 0.05 µM and an EC [3] of 0.5 µM.

With COc1ccc(C(=O)c2cc(OC)c(OC)c(OC)c2)cc1O [PHENSTATIN] the EC [1] was 0.5 µM, the EC [2] was 0.01 µM and the EC [3] was 0.05 µM. For the same compound, the GI50 [4] was 60 nM.

In the case of Nc1c(C(=O)c2ccc3c(c2)OCO3)sc2nc3c(cc12)CCCC3, the EC [1] is reported as over 5 µM, the EC [2] is reported as 0.025 µM and the EC [3] is reported as 0.5 µM. The Activity [5] was “Active”.

Work on Cc1ccc(C(=O)c2sc3nc(C)ccc3c2N)cc1 yielded an EC [1] of over 10 µM, an EC [2] of 1 µM and an EC [3] of 4 µM. The Activity [5] was “Active”.

COc1ccc(C(=O)c2sc3nc4c(c(-c5ccccc5)c3c2N)CCCC4)cc1OC showed an EC [1] of over 4 µM, an EC [2] of over 4 µM and an EC [3] of over 4 µM. The Activity [6] was “Active” and the Activity [7] was “Active”.

In the case of Cc1cc(C)c2c(N)c(C(=O)c3ccc(Br)cc3)sc2n1, the EC [1] is reported as over 4 µM, the EC [2] is reported as over 4 µM and the EC [3] is reported as over 4 µM.

In the case of Nc1c(C(=O)c2ccc(Br)cc2)sc2nc3c(cc12)CCCC3, the EC [1] is reported as over 4 µM, the EC [2] is reported as 0.5 µM and the EC [3] is reported as over 4 µM. The inhibition of growth at 10 µM [8] was 8.1%.

Work on Nc1c(C(=O)c2ccc(Cl)cc2)sc2nc(-c3cccs3)ccc12 yielded an EC [1] of over 4 µM, an EC [2] of over 4 µM and an EC [3] of over 4 µM. The Activity [9] was “Toxic” and the Activity [10] was “Toxic”.

Nc1c(C(=O)Nc2cccc(C(F)(F)F)c2)sc2nc3c(cc12)CCCCC3 showed an EC [1] of over 4 µM, an EC [2] of over 4 µM and an EC [3] of over 4 µM.

Compound COc1ccc(C(=O)c2sc3nc4c(cc3c2N)CCCC4)cc1 has an EC [1] of over 5 µM, an EC [2] of 0.5 µM and an EC [3] of over 4 µM.

CN1CCc2nc3sc(C(=O)c4ccccc4)c(N)c3cc2C1 showed an EC [1] of over 4 µM, an EC [2] of 4 µM and an EC [3] of over 4 µM. For the same compound, the inhibition of growth at 10 µM [8] was 13.3%, the Activity [6] was “Active” and the Activity [7] was “Active”.

Nc1c(C(=O)c2ccccc2)sc2nc3c(cc12)CCCC3 showed an EC [1] of 0.5 µM, an EC [2] of 0.02 µM and an EC [3] of 0.2 µM.

In the case of Cc1ccc2c(N)c(C(=O)c3ccc(Cl)cc3)sc2n1, the EC [1] is reported as over 4 µM, the EC [2] is reported as 0.5 µM and the EC [3] is reported as over 4 µM. For the same compound, the inhibition of growth at 10 µM [8] was 18.4%.

In the case of COc1ccc(C(=O)c2sc3nc(C)cc(C)c3c2N)cc1OC, the EC [1] is reported as over 4 µM, the EC [2] is reported as over 4 µM and the EC [3] is reported as over 4 µM. It also gave an inhibition of growth at 10 µM [8] of 14.2%.

Cc1ccc(C(=O)c2sc3nc4c(cc3c2N)CCCC4)c(C)c1 showed an EC [1] of over 5 µM, an EC [2] of 0.05 µM and an EC [3] of 0.2 µM. For the same compound, the inhibition of growth at 10 µM [8] was 78.9%, the GI50 [4] was 280 nM and the Activity [5] was “Active”.

With Nc1c(C(=O)c2ccc(Br)cc2)sc2nc3c(cc12)CCC3 the EC [1] was over 4 µM, the EC [2] was 1 µM and the EC [3] was over 4 µM. The inhibition of growth at 10 µM [8] was 19.3%.

For Nc1c(C(=O)c2ccc(Br)cc2)sc2ncccc12, the EC [1] was over 4 µM, the EC [2] was 1 µM and the EC [3] was over 4 µM.

Compound Cc1cccc(NC(=O)c2sc3nc4c(cc3c2N)CCCC4)c1C has an EC [1] of 0.5 µM, an EC [2] of 0.01 µM and an EC [3] of 0.1 µM.

COc1ccc(C(=O)c2sc3nc4c(cc3c2N)CCCC4)cc1OC gave an EC [1] of over 5 µM, an EC [2] of 0.5 µM and an EC [3] of 4 µM. The inhibition of growth at 10 µM [8] was 60.5%, the GI50 [4] was 3240 nM and the Activity [5] was “Active”.

N#Cc1cc2c(N)c(C(=O)c3ccc(Cl)cc3)sc2nc1N showed an EC [1] of over 4 µM, an EC [2] of over 4 µM and an EC [3] of over 4 µM. For the same compound, the inhibition of growth at 10 µM [8] was 0.5%, the Activity [6] was “Active” and the Activity [7] was “Active”.
